From article PMC3026963 (The Biochemical journal, 2010)

Assays:
CK2α catalytic subunit = CK2α catalytic subunit (Homo sapiens, UniProt P68400); assay: In vitro phosphorylation assay of CK2α with peptide substrate RRRADDSDDDDD; type: biochemical
Outline: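 Activity is expressed as % of no-peptide control, as the mean of at least three independent experiments. Full-length murine NBD1ΔF508 (389–673) tests were run at 350 μM ATP.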

CK2 holoenzyme = CK2 holoenzyme activity towards protein and peptide substrates; type: biochemical, human; settings: results not shown
Outline: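 Recombinant human CK2α and CK2β expressed in E. coli; holoenzyme formed by pre-incubating CK2α with 10-fold molar excess of CK2β. Radiolabel incorporation was measured; at least three independent experiments were averaged.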

Chain of CK2α catalytic subunit (P68400 whole entry): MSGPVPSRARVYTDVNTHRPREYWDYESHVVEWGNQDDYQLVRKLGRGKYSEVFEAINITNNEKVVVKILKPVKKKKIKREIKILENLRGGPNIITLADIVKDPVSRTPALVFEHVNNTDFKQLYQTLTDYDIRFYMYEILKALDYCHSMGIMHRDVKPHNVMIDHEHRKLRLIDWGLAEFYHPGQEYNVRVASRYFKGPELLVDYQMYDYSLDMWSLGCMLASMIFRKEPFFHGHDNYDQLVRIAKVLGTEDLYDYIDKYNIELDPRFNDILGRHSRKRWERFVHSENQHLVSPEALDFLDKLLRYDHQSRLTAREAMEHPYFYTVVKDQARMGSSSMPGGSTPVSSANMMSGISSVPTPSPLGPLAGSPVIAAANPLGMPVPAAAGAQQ

inhibition of CK2α by the full-length protein (CK2α catalytic subunit; concentration raised up to 20 μM, results not shown): no significant inhibition | effect on CK2 holoenzyme (CK2 holoenzyme): no appreciable effect
B1: NBD1ΔF508: purified ΔF508 mutated recombinant murine NBD1 (nucleotide-binding domain 1 of CFTR; sequence 389–673) (protein)
chain: TTGIIMENVTAFWEEGFGELLEKVQQSNGDRKHSSDENNVSFSHLCLVGNPVLKNINLNIEKGEMLAITGSTGSGKTSLLMLILGELEASEGIIKHSGRVSFCSQFSWIMPGTIKENIIGVSYDEYRYKSVVKACQLQQDITKFAEQDNTVLGEGGVTLSGGQRARISLARAVYKDADLYLLDSPFGYLDVFTEEQVFESCVCKLMANKTRILVTSKMEHLRKADKILILHQGSSYFYGTFSELQSLRPDFSSKLMGYDTFDQFTEERRSSILTETLRRFSVDD
effect on inhibition of CK2α by the ΔF508 peptide (CK2α catalytic subunit; 50 μM NBD1ΔF508, 350 μM ATP): abrogates the inhibitory efficacy of the ΔF508 peptide
